According to ChEMBL document CHEMBL1139844, “Synthesis and antimalarial activity of side chain modified 4-aminoquinoline derivatives” (J Med Chem, 2007):
≈ marks a conversion by molar mass, not a printed value.

Experiments:
[1] = Inhibition of beta-hematin polymerization; design: species or system Plasmodium falciparum
Plasmodium falciparum = assay: Antiplasmodial activity against Plasmodium falciparum NF54; type: functional, organism-based
Mus musculus = assay: Mean survival time of Swiss mice (Mus musculus) infected with Plasmodium yoelii N67 at 30 mg/kg, intraperitoneally; type: functional; settings: route intraperitoneal
Summary of the method: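 Swiss mice infected with P. yoelii N-67; test compounds at 30 mg/kg given intraperitoneally once daily on four consecutive days; saline-treated mice as controls. Mice followed for 28 days; mean survival time (± SE) counted only for mice dying within that period, with survivors beyond 28 days excluded.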

Plasmodium yoelii = assay: Antimalarial activity against Plasmodium yoelii N67 infected in Swiss mice (Mus musculus) at 30 mg/kg, intraperitoneally; type: functional; settings: route intraperitoneal
Summary of the method: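 Swiss mice infected with P. yoelii N-67, dosed ip at 30 mg/kg once daily for four consecutive days; saline-treated controls. Parasitaemia on day 4 gives % suppression = [(C − T)/C] × 100 (C, T = control, treated parasitaemia). Mean survival time counted only for mice dying within the 28-day observation period; survivors beyond 28 days excluded.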

| Structure (SMILES) | IC50 [1] [equivalents] | IC50 (Plasmodium falciparum) [nM] | MIC (Plasmodium falciparum) [µM] | MST (Mus musculus) [days] | Activity (Plasmodium yoelii) [%] |
| --- | --- | --- | --- | --- | --- |
| O=C1c2ccccc2SC(c2ccc(Cl)cc2)N1CCNc1ccnc2cc(Cl)ccc12 (stereo not given) | 0.24 | 13 | 0.26 (≈ 0.125 µg/mL) | 15.2 | 81 |
| O=C1CSCN1CCCCNc1ccnc2cc(Cl)ccc12 | 0.91 | 2650 | 5.96 (≈ 2 µg/mL) |  |  |
| O=C1c2ccccc2SCN1CCNc1ccnc2cc(Cl)ccc12 | 0.94 | 65 | 0.68 (≈ 0.252 µg/mL) | 11.4 | 48.33 |
| O=C1CCSC(c2ccc(Cl)cc2)N1CCCCNc1ccnc2cc(Cl)ccc12 (stereo not given) | 0.76 | 271 | 0.54 (≈ 0.249 µg/mL) | 13.8 | 62.32 |
| O=C1c2ccccc2SCN1CCCCNc1ccnc2cc(Cl)ccc12 | 0.89 | 1510 | 2.51 (≈ 0.999 µg/mL) |  |  |
| O=C1CSC(c2c(Cl)cccc2Cl)N1CCCNc1ccnc2cc(Cl)ccc12 (stereo not given) | 0.39 | 138 | 0.27 (≈ 0.126 µg/mL) | 10.6 | 40.08 |
| CC1SCN(CCNc2ccnc3cc(Cl)ccc23)C1=O (stereo not given) | 1.05 | 1680 | 3.11 (≈ 1 µg/mL) |  |  |
| O=C1c2ccccc2SCN1CCCNc1ccnc2cc(Cl)ccc12 | 0.78 | 429 | 1.3 (≈ 0.499 µg/mL) |  |  |
| O=C1c2ccccc2SC(c2ccc(Cl)cc2)N1CCCCNc1ccnc2cc(Cl)ccc12 (stereo not given) | 0.95 | 1270 | 2.17 (≈ 1.1 µg/mL) |  |  |
| O=C1CSC(c2c(Cl)cccc2Cl)N1CCNc1ccnc2cc(Cl)ccc12 (stereo not given) | 0.46 | 39 | 0.55 (≈ 0.249 µg/mL) | 14.6 | 76.08 |
| CC1SCN(CCCCNc2ccnc3cc(Cl)ccc23)C1=O (stereo not given) | 0.98 | 1290 | 5.73 (≈ 2 µg/mL) |  |  |
| CC1SCN(CCCNc2ccnc3cc(Cl)ccc23)C1=O (stereo not given) | 1.02 | 2330 | 5.65 (≈ 1.9 µg/mL) |  |  |
| O=C1CCSC(c2ccc(Cl)cc2)N1CCCNc1ccnc2cc(Cl)ccc12 (stereo not given) | 0.62 | 14 | 0.28 (≈ 0.125 µg/mL) | 12 | 23.5 |
| O=C1CCSCN1CCCCNc1ccnc2cc(Cl)ccc12 | 0.89 | 1810 | 2.86 (≈ 1 µg/mL) |  |  |
| O=C1c2ccccc2SC(c2ccc(Cl)cc2)N1CCCNc1ccnc2cc(Cl)ccc12 (stereo not given) | 0.46 | 1030 | 2.02 (≈ 0.999 µg/mL) |  |  |
| O=C1CSCN1CCCNc1ccnc2cc(Cl)ccc12 | 0.96 | 1650 | 3.11 (≈ 1 µg/mL) |  |  |
| CCN(CC)CCCC(C)Nc1ccnc2cc(Cl)ccc12 (stereo not given) [CHLOROQUINE] |  |  | 0.39 (≈ 0.125 µg/mL) | 20 | 99.99 |

Further lines, with some results ahead:

| IC50 [1] [equivalents] | IC50 (Plasmodium falciparum) [nM] | MIC (Plasmodium falciparum) [µM] | Structure (SMILES) | MST (Mus musculus) [days] | Activity (Plasmodium yoelii) [%] |
| --- | --- | --- | --- | --- | --- |
| 0.49 | 291 | 5.88 (≈ 3.03 µg/mL) | O=C1c2ccccc2SC(c2c(Cl)cccc2Cl)N1CCNc1ccnc2cc(Cl)ccc12 (stereo not given) |  |  |
| 0.97 | 3070 | 13.8 (≈ 7.5 µg/mL) | O=C1c2ccccc2SC(c2c(Cl)cccc2Cl)N1CCCCNc1ccnc2cc(Cl)ccc12 (stereo not given) |  |  |
| 0.65 | 2190 | 9.45 (≈ 5 µg/mL) | O=C1c2ccccc2SC(c2c(Cl)cccc2Cl)N1CCCNc1ccnc2cc(Cl)ccc12 (stereo not given) |  |  |
| 0.58 | 7150 | 15.2 (≈ 7.5 µg/mL) | O=C1CCSC(c2c(Cl)cccc2Cl)N1CCCCNc1ccnc2cc(Cl)ccc12 (stereo not given) |  |  |
| 0.88 | 6150 | 10.4 (≈ 5 µg/mL) | O=C1CCSC(c2c(Cl)cccc2Cl)N1CCCNc1ccnc2cc(Cl)ccc12 (stereo not given) |  |  |
| 0.75 | 980 | 1.2 (≈ 0.502 µg/mL) | O=C1CSC(c2ccc(Cl)cc2)N1CCNc1ccnc2cc(Cl)ccc12 (stereo not given) |  |  |
| 0.47 | 4070 | 4.62 (≈ 2 µg/mL) | O=C1CCSC(c2ccc(Cl)cc2)N1CCNc1ccnc2cc(Cl)ccc12 (stereo not given) |  |  |
| 0.85 | 1980 | 4.08 (≈ 1.82 µg/mL) | O=C1CSC(c2ccc(Cl)cc2)N1CCCCNc1ccnc2cc(Cl)ccc12 (stereo not given) |  |  |
| 0.96 | 1810 | 2.48 (≈ 0.833 µg/mL) | O=C1CCSCN1CCCNc1ccnc2cc(Cl)ccc12 |  |  |
| 0.98 | 2140 | 3.25 (≈ 1 µg/mL) | O=C1CSCN1CCNc1ccnc2cc(Cl)ccc12 |  |  |
| 0.64 | 3030 | 6.17 (≈ 2.97 µg/mL) | O=C1CSC(c2c(Cl)cccc2Cl)N1CCCCNc1ccnc2cc(Cl)ccc12 (stereo not given) |  |  |
| 0.45 | 3270 | 4.28 (≈ 2 µg/mL) | O=C1CCSC(c2c(Cl)cccc2Cl)N1CCNc1ccnc2cc(Cl)ccc12 (stereo not given) |  |  |
| 0.56 | 1040 | 1.16 (≈ 0.502 µg/mL) | O=C1CSC(c2ccc(Cl)cc2)N1CCCNc1ccnc2cc(Cl)ccc12 (stereo not given) |  |  |
| 0.99 | 2920 | 6.21 (≈ 2 µg/mL) | O=C1CCSCN1CCNc1ccnc2cc(Cl)ccc12 |  |  |
